Data reported in ChEMBL document CHEMBL1817572, “New, potent, selective, and short-acting peptidic V1a receptor agonists” (J Med Chem, 2011).
Bridge positions count the residues as written; N and C are the ends. Square brackets hold non-standard residues; d marks the D form. Peptide text beside a SMILES is read from it. * marks the point of attachment. Ala(cPent) = N[C@@H](CC1CCCC1)C(=O)O; Orn(Pr) = CCCNCCC[C@H](N)C(=O)O; 3Thi = N[C@@H](Cc1ccsc1)C(=O)O; NHCH(CH2OH)2 = OCC(CO)N*; Orn = NCCC[C@H](N)C(=O)O; Dab = NCC[C@H](N)C(=O)O

Legend:
[1] = molecular target: T1, Vasopressin V1b receptor (Homo sapiens, UniProt P47901); assay: Agonist activity at recombinant human vasopressin V1b receptor expressed in Flp-In-293 cells by luciferase reporter gene assay; type: functional, cell-based
T1 sequence (P47901 whole entry): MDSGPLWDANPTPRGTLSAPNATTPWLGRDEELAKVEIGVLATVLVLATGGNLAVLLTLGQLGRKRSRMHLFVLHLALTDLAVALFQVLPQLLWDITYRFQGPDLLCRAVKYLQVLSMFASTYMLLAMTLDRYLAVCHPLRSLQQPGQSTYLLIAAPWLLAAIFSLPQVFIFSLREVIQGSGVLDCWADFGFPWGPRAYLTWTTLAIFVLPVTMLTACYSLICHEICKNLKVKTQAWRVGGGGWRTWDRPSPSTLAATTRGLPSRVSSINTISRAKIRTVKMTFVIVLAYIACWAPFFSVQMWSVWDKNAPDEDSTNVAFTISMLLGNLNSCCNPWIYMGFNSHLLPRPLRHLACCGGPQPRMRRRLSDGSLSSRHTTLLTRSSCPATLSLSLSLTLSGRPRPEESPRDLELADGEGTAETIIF
Summary of the method: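 Reporter gene assays in HEK293 cells transiently cotransfected with V1a (human or rat) or human V2 receptor vector plus NFAT-luciferase (V1a) or CRE-luciferase (V2) reporter; V1b in Flp-In-293 stably expressing receptor, OT in CHO-K1 stably expressing receptor, both transiently transfected with NFAT-luciferase. Two days post-transfection, peptides added for 5 h at 37 °C, lysis with luciferin, luminescence read.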

[2] = molecular target: T2, Vasopressin V1b receptor (Homo sapiens) (UniProt P47901); assay: Partial agonist activity at recombinant human vasopressin V1b receptor expressed in Flp-In-293 cells by luciferase reporter gene assay; type: functional, cell-based
T2 sequence (whole entry): T1 sequence (P47901 whole entry)
Summary of the method: (§1)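 Same luciferase reporter systems (OT in stable CHO-K1, V1b in stable Flp-In-293, each with transient NFAT-luciferase; V1a in HEK293 with NFAT-luciferase, V2 in HEK293 with CRE-luciferase). Peptides added for 5 h at 37 °C two days post-transfection, luminescence read. Partial agonism means efficacy <70%.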

[3] = molecular target: T3, Oxytocin receptor (Homo sapiens) (UniProt P30559); assay: Partial agonist activity at human OT receptor expressed in CHO-K1 cells by luciferase reporter gene assay; type: functional, cell-based; summary of the method: as §1
T3 sequence (whole entry): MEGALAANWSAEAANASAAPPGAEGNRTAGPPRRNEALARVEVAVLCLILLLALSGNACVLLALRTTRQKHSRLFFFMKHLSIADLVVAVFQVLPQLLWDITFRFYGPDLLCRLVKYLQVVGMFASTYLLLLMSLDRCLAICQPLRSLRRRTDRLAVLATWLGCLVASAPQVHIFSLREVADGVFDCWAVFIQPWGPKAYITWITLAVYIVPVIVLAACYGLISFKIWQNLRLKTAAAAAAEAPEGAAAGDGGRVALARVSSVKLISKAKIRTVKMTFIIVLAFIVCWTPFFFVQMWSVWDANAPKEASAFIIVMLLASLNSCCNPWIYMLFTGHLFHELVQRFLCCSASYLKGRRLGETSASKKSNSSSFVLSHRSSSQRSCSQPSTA

[4] = molecular target: T4, Vasopressin V1a receptor (Homo sapiens, UniProt P37288); assay: Agonist activity at recombinant human vasopressin V1a receptor expressed in HEK293 cells by luciferase reporter gene assay; type: functional, cell-based; conditions: read-out: EC50
Target sequence in this assay (P37288 whole entry): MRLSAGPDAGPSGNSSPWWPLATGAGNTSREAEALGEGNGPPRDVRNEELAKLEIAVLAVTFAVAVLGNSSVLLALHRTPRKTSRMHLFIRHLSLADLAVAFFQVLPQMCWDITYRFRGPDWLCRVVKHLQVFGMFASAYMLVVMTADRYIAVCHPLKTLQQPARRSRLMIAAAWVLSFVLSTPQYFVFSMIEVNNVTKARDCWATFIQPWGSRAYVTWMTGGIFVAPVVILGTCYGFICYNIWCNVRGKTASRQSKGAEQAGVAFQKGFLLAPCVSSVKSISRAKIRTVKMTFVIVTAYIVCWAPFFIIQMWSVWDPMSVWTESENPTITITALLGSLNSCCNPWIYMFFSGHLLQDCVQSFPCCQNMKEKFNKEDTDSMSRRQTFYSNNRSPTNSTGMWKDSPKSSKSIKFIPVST

[5] = species: Homo sapiens; assay: Selectivity ratio of EC50 for human vasopressin V1b receptor to EC50 for human vasopressin V1a receptor
[6] = species: Homo sapiens; assay: Selectivity ratio of EC50 for human oxytocin receptor to EC50 for human vasopressin V1a receptor
[7] = molecular target: Vasopressin V1a/V2 (Homo sapiens) (UniProt P30518+P37288); assay: Selectivity ratio of EC50 for human vasopressin V2 receptor to EC50 for human vasopressin V1a receptor
Vasopressin V1a/V2 (Homo sapiens), sequence (P30518 whole entry, looked up): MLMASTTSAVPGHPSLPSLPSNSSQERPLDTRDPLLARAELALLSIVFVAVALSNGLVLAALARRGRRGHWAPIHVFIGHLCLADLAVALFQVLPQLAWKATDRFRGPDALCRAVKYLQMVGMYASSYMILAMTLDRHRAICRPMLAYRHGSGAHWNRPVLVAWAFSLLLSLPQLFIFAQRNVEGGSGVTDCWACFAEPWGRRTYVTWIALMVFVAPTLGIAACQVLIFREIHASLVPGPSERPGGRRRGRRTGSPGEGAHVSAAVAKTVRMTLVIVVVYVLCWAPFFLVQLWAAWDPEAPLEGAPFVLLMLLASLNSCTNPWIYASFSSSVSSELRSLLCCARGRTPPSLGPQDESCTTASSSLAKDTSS
Vasopressin V1a/V2 (Homo sapiens), sequence (P37288 whole entry, looked up): as the sequence (P37288 whole entry) above

[8] = molecular target: T5, Oxytocin receptor (Homo sapiens, UniProt P30559); assay: Agonist activity at human OT receptor expressed in CHO-K1 cells by luciferase reporter gene assay; type: functional, cell-based
T5 sequence (P30559 whole entry): T3 sequence (whole entry)

[9] = molecular target: Vasopressin V2 receptor (Homo sapiens, UniProt P30518); assay: Agonist activity at recombinant human vasopressin V2 receptor expressed in HEK293 cells by luciferase reporter gene assay; type: functional, cell-based
Vasopressin V2 receptor, sequence (P30518 whole entry): as the sequence (P30518 whole entry, looked up) above

[10] = molecular target: Vasopressin V1a receptor (Rattus norvegicus, UniProt P30560); assay: Agonist activity at recombinant rat vasopressin V1a receptor expressed in HEK293 cells by luciferase reporter gene assay; type: functional, cell-based; conditions: read-out: EC50
Vasopressin V1a receptor (Rattus norvegicus, UniProt P30560), sequence (P30560 whole entry): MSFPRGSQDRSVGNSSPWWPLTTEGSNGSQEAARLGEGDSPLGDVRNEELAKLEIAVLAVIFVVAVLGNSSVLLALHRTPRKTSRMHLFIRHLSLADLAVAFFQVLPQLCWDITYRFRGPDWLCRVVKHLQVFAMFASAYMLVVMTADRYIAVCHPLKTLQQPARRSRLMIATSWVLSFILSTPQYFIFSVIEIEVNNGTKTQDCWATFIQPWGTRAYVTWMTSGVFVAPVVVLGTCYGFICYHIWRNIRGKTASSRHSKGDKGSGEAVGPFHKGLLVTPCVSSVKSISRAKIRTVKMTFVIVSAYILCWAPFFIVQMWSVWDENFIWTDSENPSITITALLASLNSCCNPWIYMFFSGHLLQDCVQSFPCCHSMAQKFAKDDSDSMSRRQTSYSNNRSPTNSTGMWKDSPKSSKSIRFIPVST

[11] = tested on: Rattus norvegicus; assay: Vasoconstriction in Wistar rat assessed as assessed as decay in vasopressive duration of action at 3 nmol/kg, iv bolus measured over 10 sec interval; type: functional
Summary of the method: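 Fasted male Wistar rats (206–340 g) under isoflurane, then thiobutabarbital 150 mg/kg ip, ventilated, 37–38 °C, with carotid pressure and jugular dosing. Dibenamine 1.8 mg/rat iv pretreatment. Sequence: iv boluses (0.5 mL/kg) of heparinized vehicle, then two reference doses of 0.1 nmol/kg, then two test doses; one matches the reference diastolic pressure rise. Relative duration = reference decay rate / test decay rate; mean ± SEM.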

[12] = molecular target: T4, Vasopressin V1a receptor; assay: Partial agonist activity at recombinant human vasopressin V1a receptor expressed in HEK293 cells by luciferase reporter gene assay; type: functional, cell-based; summary of the method: as §1
Target sequence in this assay (P37288 whole entry, looked up): as the sequence (P37288 whole entry) above

Structure (SMILES) | EC50 ([1]; read-out: EC50) [µM] | Efficacy [2] [%] | Efficacy [3] [%] | EC50 [4] [µM] | Ratio EC50 [5] | Ratio EC50 [6] | Ratio EC50 [7] | EC50 ([8]; read-out: EC50) [µM] | EC50 ([9]; read-out: EC50) [µM] | EC50 ([8]; cho-k1, read-out: EC50) [µM] | EC50 ([8]; read-out: pEC50 (converted)) [µM] | EC50 ([9]; hek293, read-out: EC50) [µM] | EC50 ([9]; read-out: pEC50 (converted)) [µM] | EC50 [10] [µM] | Efficacy [12] [%] | EC50 ([1]; flp-in-293, read-out: EC50) [µM] | EC50 ([1]; read-out: pEC50 (converted)) [µM] | Time [11] [unitless ratio]
CCCNCCC[C@H](NC(=O)[C@@H]1CCCN1C(=O)[C@@H]1CSSC[C@H](N)C(=O)N[C@@H](Cc2ccccc2)C(=O)N[C@@H]([C@@H](C)CC)C(=O)N[C@@H](CC(N)=O)C(=O)N[C@@H](CC(N)=O)C(=O)N1)C(=O)NCC(N)=O (H-CFINNCP[Orn(Pr)]G-NH2; disulfide 1-6) | 0.031 | < 70 | – | 0.0015 | 20 | > 6600 | > 6600 | – | – | > 10 | > 10 | > 10 | > 10 | – | – | – | – | –
CC[C@H](C)[C@@H]1NC(=O)[C@H](Cc2ccccc2)NC(=O)[C@@H](N)CSSC[C@@H](C(=O)N2CCC[C@H]2C(=O)N[C@@H](CCCN)C(=O)NCC(N)=O)NC(=O)[C@H](CC(N)=O)NC(=O)[C@H](CC(=O)NC(CO)CO)NC1=O (H-CFID(NHCH(CH2OH)2)NCP[Orn]G-NH2; disulfide 1-6) | 0.062 | < 70 | – | 0.016 | 3.8 | > 620 | > 620 | – | – | > 10 | > 10 | > 10 | > 10 | – | < 70 | – | – | –
CC[C@H](C)[C@@H]1NC(=O)[C@H](Cc2cnc[nH]2)NC(=O)[C@@H](N)CSSC[C@@H](C(=O)N2CCC[C@H]2C(=O)N[C@@H](CCN)C(=O)NCC(N)=O)NC(=O)[C@H](CC(N)=O)NC(=O)[C@H](CCC(N)=O)NC1=O (H-CHIQNCP[Dab]G-NH2; disulfide 1-6) | – | – | – | 0.51 | > 19 | > 19 | > 19 | – | – | > 10 | > 10 | > 10 | > 10 | – | < 70 | > 10 | > 10 | –

Now those with a lower EC50 [4], led by results:

EC50 ([1]; read-out: EC50) [µM] | Efficacy [2] [%] | Efficacy [3] [%] | EC50 [4] [µM] | Ratio EC50 [5] | Ratio EC50 [6] | Ratio EC50 [7] | EC50 ([8]; read-out: EC50) [µM] | EC50 ([9]; read-out: EC50) [µM] | EC50 ([8]; cho-k1, read-out: EC50) [µM] | EC50 ([8]; read-out: pEC50 (converted)) [µM] | EC50 ([9]; hek293, read-out: EC50) [µM] | EC50 ([9]; read-out: pEC50 (converted)) [µM] | EC50 [10] [µM] | Efficacy [12] [%] | EC50 ([1]; flp-in-293, read-out: EC50) [µM] | EC50 ([1]; read-out: pEC50 (converted)) [µM] | Structure (SMILES) | Time [11] [unitless ratio]
0.05 | < 70 | < 70 | 0.00061 | 81 | 49 | 320 | 0.03 | 0.2 | – | – | – | – | – | – | – | – | CC[C@H](C)[C@@H]1NC(=O)[C@H](Cc2ccsc2)NC(=O)[C@@H](N)CSSC[C@@H](C(=O)N2CCC[C@H]2C(=O)N[C@@H](CCN)C(=O)NCC(N)=O)NC(=O)[C@H](CC(N)=O)NC(=O)[C@H](CCC(N)=O)NC1=O (H-C[3Thi]IQNCP[Dab]G-NH2; disulfide 1-6) | –
0.02 | – | – | 0.0008 | 25 | > 12000 | 1500 | – | 1.2 | > 10 | > 10 | – | – | 0.0042 | – | – | – | CC[C@H](C)[C@@H]1NC(=O)[C@H](CC2CCCC2)NC(=O)[C@@H](N)CSSC[C@@H](C(=O)N2CCC[C@H]2C(=O)N[C@@H](CCN)C(=O)NCC(N)=O)NC(=O)[C@H](CC(N)=O)NC(=O)[C@H](CCC(N)=O)NC1=O (H-C[Ala(cPent)]IQNCP[Dab]G-NH2; disulfide 1-6) | 2.3
